# From ChEMBL document CHEMBL1165965, “Synthesis and structure-activity relationships of 1,2,3,4-tetrahydropyrido[2,3-b]pyrazines as potent and selective inhibitors of the anaplastic lymphoma kinase” (Bioorg Med Chem, 2010)
# Tests used:
# [1] = system: T1, Receptor-type tyrosine-protein kinase FLT3 (Homo sapiens), P36888 [K663Q]; test: Inhibition of FLT3 K663Q mutant at 1 uM
# T1 sequence (whole entry): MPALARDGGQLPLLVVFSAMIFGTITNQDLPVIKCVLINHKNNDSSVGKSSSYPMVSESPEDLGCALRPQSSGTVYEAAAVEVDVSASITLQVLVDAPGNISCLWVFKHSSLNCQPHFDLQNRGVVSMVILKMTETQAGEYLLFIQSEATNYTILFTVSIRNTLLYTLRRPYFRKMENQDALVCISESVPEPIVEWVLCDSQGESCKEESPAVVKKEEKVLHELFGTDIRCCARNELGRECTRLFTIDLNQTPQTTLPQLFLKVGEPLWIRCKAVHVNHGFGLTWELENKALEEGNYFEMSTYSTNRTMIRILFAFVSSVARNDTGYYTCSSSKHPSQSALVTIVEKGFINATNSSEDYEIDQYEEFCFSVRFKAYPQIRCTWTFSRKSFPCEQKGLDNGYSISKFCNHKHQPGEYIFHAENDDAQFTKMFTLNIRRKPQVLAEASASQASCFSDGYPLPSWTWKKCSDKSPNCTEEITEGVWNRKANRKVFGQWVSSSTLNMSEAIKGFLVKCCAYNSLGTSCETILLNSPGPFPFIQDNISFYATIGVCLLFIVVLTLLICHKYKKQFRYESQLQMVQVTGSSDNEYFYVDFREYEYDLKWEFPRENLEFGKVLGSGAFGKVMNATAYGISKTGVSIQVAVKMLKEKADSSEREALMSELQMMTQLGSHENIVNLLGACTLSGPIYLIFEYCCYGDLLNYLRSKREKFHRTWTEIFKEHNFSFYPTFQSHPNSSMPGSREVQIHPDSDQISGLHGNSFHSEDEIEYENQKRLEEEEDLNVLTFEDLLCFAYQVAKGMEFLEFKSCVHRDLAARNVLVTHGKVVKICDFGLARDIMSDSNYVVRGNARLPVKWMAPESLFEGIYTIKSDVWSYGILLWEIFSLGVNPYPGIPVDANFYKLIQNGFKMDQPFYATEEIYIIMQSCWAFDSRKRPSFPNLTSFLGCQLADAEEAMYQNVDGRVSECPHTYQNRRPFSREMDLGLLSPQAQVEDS
# [2] = molecular target: Glycogen synthase kinase-3 beta (Homo sapiens) (UniProt P49841); test: Inhibition of GSK3B at 1 uM
# Sequence of Glycogen synthase kinase-3 beta (Homo sapiens) (P49841 whole entry, looked up): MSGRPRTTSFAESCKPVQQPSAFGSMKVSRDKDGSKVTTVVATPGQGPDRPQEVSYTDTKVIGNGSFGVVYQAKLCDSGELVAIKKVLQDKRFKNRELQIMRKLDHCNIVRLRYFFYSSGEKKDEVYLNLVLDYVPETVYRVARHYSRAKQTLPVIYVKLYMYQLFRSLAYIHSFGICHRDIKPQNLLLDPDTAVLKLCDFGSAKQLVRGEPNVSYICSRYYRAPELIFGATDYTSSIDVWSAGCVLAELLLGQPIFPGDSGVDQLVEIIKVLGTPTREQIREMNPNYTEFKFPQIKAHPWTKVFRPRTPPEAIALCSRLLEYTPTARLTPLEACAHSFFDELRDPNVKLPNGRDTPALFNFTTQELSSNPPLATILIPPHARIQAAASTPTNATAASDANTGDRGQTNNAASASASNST
# Method in brief: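 Single-concentration screen on the Ambit KINOMEscan platform, run against a panel of 250–400 kinases. Per-kinase inhibition was also summarized as S(90), the fraction of kinases inhibited by more than 90%.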
# [3] = molecular target: Receptor-interacting serine/threonine-protein kinase 2 (Homo sapiens) (UniProt O43353); test: Inhibition of RIPK2 at 1 uM
# Sequence of Receptor-interacting serine/threonine-protein kinase 2 (Homo sapiens) (O43353 whole entry): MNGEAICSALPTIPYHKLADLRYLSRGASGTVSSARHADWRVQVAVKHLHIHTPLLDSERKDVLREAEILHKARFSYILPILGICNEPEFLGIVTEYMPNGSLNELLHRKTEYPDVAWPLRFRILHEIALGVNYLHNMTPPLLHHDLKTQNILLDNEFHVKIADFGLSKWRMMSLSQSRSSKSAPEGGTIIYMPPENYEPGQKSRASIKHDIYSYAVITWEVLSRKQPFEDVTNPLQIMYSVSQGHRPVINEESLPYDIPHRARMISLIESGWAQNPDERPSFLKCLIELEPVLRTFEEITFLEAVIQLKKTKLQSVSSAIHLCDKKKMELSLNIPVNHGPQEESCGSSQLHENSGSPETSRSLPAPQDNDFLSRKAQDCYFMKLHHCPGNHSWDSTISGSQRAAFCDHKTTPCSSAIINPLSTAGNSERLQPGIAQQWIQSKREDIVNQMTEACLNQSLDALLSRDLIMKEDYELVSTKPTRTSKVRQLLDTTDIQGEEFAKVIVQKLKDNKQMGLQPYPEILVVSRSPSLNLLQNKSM
# [4] = molecular target: T2, Rhodopsin kinase GRK7 (Homo sapiens) (UniProt Q8WTQ7); test: Inhibition of GRK7 at 1 uM
# T2 sequence (whole entry): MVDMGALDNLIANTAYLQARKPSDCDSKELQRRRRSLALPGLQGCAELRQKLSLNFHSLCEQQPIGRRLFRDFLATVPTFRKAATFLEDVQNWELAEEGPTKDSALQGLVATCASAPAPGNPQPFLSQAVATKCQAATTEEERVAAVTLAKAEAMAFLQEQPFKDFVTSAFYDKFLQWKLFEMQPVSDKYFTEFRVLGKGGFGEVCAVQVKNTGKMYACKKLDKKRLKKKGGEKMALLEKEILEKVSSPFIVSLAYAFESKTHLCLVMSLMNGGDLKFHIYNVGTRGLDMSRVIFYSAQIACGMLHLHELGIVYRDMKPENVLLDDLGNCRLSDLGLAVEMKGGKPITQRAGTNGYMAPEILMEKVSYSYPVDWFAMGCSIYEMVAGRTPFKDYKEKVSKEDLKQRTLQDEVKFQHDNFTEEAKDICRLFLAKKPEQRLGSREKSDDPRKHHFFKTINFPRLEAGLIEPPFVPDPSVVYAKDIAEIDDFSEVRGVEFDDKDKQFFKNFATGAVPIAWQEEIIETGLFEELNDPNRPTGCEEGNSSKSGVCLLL
# [5] = molecular target: T3, Mitogen-activated protein kinase kinase kinase 3 (Homo sapiens) (UniProt Q99759); test: Inhibition of MAP3K3 at 1 uM
# T3 sequence (whole entry): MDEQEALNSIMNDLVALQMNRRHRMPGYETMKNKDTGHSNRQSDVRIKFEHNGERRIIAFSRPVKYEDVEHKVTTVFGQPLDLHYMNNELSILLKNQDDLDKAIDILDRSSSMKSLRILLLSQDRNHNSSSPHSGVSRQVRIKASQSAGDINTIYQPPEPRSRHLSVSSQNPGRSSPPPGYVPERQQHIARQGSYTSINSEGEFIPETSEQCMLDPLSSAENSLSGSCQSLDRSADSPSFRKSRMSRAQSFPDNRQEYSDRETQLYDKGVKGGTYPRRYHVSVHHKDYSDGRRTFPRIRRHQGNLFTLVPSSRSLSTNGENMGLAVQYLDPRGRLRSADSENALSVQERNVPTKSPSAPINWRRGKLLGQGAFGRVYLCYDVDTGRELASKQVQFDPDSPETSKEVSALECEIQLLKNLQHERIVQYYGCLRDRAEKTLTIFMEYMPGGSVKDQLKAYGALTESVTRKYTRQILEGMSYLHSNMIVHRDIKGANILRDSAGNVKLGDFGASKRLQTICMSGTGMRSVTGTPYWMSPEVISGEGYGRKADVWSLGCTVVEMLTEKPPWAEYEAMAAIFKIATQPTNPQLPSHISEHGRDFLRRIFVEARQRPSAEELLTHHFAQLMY
# [6] = molecular target: Citron Rho-interacting kinase (Homo sapiens) (UniProt O14578); test: Inhibition of CIT at 1 uM
# Sequence of Citron Rho-interacting kinase (Homo sapiens) (O14578 whole entry): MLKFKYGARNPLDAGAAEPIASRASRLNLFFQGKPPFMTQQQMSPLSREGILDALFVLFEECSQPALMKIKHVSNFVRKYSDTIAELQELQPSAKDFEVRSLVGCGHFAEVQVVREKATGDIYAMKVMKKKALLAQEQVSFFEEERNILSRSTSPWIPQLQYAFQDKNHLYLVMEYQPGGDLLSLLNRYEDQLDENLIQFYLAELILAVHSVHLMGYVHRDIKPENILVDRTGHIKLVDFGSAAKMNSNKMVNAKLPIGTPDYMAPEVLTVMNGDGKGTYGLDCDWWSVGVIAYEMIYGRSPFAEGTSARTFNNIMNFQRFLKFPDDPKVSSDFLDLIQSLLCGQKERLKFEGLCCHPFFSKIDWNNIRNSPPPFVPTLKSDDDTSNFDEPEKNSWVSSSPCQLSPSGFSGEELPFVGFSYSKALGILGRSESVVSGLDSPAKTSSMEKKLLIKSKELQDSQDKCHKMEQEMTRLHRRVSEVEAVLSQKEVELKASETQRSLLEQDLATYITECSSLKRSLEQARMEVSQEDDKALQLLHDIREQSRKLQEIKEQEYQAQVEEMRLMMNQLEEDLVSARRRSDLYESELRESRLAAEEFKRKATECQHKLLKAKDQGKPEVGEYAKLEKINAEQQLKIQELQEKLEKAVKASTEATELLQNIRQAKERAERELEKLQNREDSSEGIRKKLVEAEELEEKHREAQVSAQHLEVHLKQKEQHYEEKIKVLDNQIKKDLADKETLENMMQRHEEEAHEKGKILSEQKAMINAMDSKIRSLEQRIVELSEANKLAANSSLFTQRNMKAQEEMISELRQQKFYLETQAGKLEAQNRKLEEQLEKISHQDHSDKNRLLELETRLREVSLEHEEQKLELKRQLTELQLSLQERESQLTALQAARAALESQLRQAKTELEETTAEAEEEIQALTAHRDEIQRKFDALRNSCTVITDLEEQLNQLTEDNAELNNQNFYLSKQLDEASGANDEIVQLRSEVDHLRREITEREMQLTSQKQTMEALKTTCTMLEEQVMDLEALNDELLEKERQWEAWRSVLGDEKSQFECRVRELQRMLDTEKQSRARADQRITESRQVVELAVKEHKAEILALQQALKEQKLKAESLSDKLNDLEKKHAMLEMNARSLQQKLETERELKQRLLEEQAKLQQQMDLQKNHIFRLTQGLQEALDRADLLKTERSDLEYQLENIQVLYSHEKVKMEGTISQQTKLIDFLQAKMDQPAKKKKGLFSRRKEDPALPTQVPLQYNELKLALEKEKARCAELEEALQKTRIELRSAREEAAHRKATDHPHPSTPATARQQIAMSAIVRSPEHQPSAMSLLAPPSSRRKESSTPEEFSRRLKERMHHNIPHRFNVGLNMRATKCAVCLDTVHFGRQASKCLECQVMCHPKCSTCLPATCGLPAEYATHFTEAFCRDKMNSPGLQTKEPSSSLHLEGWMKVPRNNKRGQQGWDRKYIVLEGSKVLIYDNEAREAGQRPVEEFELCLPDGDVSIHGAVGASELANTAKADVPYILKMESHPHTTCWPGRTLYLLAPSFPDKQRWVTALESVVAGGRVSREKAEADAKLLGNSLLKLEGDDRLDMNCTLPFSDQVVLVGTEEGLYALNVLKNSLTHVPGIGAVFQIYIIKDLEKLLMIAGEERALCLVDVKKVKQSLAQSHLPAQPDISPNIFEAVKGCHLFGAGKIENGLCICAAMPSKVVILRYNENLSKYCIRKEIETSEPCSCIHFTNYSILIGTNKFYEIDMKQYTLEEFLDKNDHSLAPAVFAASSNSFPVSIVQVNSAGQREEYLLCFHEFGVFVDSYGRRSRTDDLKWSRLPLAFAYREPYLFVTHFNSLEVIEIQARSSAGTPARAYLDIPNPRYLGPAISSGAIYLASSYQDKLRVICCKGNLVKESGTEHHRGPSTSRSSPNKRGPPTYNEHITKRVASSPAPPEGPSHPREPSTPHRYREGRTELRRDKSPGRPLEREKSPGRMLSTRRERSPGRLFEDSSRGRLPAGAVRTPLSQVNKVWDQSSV
# [7] = molecular target: Serine/threonine-protein kinase Nek7 (Homo sapiens) (UniProt Q8TDX7); test: Inhibition of NEK7 at 1 uM
# Sequence of Serine/threonine-protein kinase Nek7 (Homo sapiens) (Q8TDX7 whole entry, looked up): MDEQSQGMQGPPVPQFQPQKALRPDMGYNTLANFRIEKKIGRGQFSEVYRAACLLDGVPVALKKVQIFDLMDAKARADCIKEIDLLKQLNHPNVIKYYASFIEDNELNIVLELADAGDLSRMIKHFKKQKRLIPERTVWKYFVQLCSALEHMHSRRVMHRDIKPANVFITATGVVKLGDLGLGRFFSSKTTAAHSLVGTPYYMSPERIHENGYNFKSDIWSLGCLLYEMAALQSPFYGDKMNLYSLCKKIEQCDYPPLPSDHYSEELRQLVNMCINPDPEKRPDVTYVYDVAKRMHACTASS
Structure (SMILES),inhibition [1],inhibition [2],inhibition [3],inhibition [4],inhibition [5],inhibition [6],inhibition [7]
CN1CCN(c2ccc(-c3cnc4c(c3)N(Cc3cc(F)ccc3F)CCN4)cn2)CC1,80%,< 50%,< 50%,< 50%,< 50%,< 50%,< 50%
CC(=O)N1CCN(c2cc(-c3cnc4c(c3)N(Cc3cc(Cl)ccc3C(F)(F)F)CCN4)ccn2)CC1,93%,< 50%,< 50%,< 50%,< 50%,< 50%,< 50%
CN1CCN(c2ccc(-c3cnc4c(c3)N(Cc3c(F)ccc(F)c3Cl)CCN4)cn2)CC1,70%,< 50%,< 50%,< 50%,< 50%,< 50%,< 50%
FC(F)(F)c1ccc(Cl)cc1CN1CCNc2ncc(-c3ccnc(N4CCNCC4)c3)cc21,98%,< 50%,< 50%,67%,88%,< 50%,< 50%
CN1CCN(c2ccc(-c3cnc4c(c3)N(Cc3cc(Cl)ccc3Cl)CCN4)cn2)CC1,93%,< 50%,< 50%,< 50%,< 50%,< 50%,< 50%
O=C(c1ccc(-c2cnc3c(c2)N(Cc2cc(Cl)ccc2C(F)(F)F)CCN3)cc1)N1CCC(N2CCCC2)CC1,–,< 50%,< 50%,–,–,–,–
O=C(O)c1ccc(-c2cnc3c(c2)N(Cc2cc(Cl)ccc2C(F)(F)F)CCN3)cc1,–,< 50%,< 50%,–,–,–,–
CN1CCN(c2ccc(-c3cnc4c(c3)N(Cc3cc(Cl)ccc3C(F)(F)F)CCN4)cn2)CC1,92%,< 50%,< 50%,< 50%,< 50%,< 50%,< 50%
O=C(c1ccc(-c2cnc3c(c2)N(Cc2cc(Cl)ccc2C(F)(F)F)CCN3)cc1)N1CCCCC1,–,< 50%,< 50%,–,–,–,–
COC1CCN(C(=O)c2ccc(-c3cnc4c(c3)N(Cc3cc(Cl)ccc3C(F)(F)F)CCN4)cc2)CC1,–,< 50%,< 50%,–,–,–,–
